For assay [1], the target named is Protein kinase C iota (Homo sapiens) (UniProt P41743). The assay can be described thus: Inhibition of PKCi in human SKCO1 cells at 1 uM after 4 hrs using biotin labeled DLKLDNVLLDSEGHIK probe by mass-spectrometric analysis relative to control.
Assay [2] deals with T1, Serine/threonine-protein kinase D2 (Homo sapiens) (UniProt Q9BZL6).
T1 sequence (whole entry): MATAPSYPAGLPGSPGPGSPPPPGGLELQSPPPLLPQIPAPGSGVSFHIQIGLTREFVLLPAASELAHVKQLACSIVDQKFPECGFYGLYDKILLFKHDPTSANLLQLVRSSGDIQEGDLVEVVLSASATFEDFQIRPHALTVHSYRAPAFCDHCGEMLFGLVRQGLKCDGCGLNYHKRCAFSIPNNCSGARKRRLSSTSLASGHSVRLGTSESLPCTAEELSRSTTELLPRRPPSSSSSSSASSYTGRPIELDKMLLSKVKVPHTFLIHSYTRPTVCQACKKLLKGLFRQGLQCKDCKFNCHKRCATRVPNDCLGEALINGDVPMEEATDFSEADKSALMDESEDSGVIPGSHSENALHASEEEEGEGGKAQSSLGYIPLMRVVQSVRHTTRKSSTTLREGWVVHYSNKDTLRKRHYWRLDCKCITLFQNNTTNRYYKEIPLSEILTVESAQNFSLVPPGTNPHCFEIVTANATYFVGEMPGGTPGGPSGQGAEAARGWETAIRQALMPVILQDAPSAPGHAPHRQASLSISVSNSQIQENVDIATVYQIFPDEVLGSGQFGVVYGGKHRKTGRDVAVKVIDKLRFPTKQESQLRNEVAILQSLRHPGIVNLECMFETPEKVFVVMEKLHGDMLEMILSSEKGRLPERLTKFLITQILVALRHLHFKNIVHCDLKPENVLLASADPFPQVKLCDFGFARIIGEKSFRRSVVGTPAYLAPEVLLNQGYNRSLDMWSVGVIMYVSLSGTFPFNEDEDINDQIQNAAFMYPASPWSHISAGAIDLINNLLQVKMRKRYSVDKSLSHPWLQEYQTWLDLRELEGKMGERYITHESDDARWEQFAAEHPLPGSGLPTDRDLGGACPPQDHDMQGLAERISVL
The assay can be described thus: Inhibition of human PRKD2 (519 to 838 residues) expressed in bacterial expression system assessed as enzyme activity at 1 uM by KINOMEScan assay relative to control. Also on record: scale not given: the % may be the effect or the level left. A digest of the protocol: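 In vitro ATP-site competition binding assay across a panel of 456 kinases, with compound tested at 1 and 10 μM.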

Assay [3] addresses Heterogeneous nuclear ribonucleoprotein U (Homo sapiens) (UniProt Q00839). The assay can be described thus: Binding affinity to HNRNPU in human NCI-H23 cells at 1 uM by mass spectrometry based pull down assay. The class given is cell-based.
For assay [4], the target named is Deaminated glutathione amidase (Homo sapiens) (UniProt Q86X76). The assay can be described thus: Binding affinity to NIT1 in human NCI-H23 cells at 1 uM by mass spectrometry based pull down assay. The class given is cell-based.
Chain of Deaminated glutathione amidase (Homo sapiens) (Q86X76 whole entry): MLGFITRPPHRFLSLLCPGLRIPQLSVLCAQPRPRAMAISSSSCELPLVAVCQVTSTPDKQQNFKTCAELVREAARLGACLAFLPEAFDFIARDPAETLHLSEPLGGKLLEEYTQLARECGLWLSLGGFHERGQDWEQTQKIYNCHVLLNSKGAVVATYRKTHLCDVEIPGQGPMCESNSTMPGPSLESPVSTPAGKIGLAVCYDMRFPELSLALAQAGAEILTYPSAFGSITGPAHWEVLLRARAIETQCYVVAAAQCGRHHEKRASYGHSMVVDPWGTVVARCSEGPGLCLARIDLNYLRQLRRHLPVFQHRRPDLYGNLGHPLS
Assay [5] has as its target Tight junction protein 1 (Homo sapiens) (UniProt Q07157). The assay can be described thus: Binding affinity to TJP1 in human NCI-H358 cells at 1 uM by mass spectrometry based pull down assay. In kind it is cell-based.
Assay [6] deals with Proteasome activator complex subunit 2 (Homo sapiens) (UniProt Q9UL46). The assay can be described thus: Binding affinity to PSME2 in human NCI-H23 cells at 1 uM by mass spectrometry based pull down assay. The class given is cell-based.
Chain of Proteasome activator complex subunit 2 (Homo sapiens) (Q9UL46 whole entry, one chain of several): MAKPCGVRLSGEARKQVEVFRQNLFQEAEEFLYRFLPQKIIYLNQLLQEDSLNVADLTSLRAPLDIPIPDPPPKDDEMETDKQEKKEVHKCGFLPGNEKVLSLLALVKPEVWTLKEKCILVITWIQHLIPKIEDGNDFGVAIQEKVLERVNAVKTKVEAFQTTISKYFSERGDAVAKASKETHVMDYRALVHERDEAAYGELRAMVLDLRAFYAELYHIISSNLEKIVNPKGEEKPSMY
In assay [7] the target is 14-3-3 protein eta (Homo sapiens) (UniProt Q04917). The assay can be described thus: Binding affinity to YWHAH in human NCI-H358 cells at 1 uM by mass spectrometry based pull down assay. The class given is cell-based.
Chain of 14-3-3 protein eta (Homo sapiens) (Q04917 whole entry): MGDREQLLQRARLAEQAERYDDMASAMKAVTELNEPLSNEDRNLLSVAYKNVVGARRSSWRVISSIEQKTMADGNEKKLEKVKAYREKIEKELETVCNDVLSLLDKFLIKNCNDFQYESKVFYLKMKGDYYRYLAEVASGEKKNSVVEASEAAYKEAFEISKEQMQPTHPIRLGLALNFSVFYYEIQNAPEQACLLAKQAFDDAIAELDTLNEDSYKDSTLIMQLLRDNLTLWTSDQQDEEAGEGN
Assay [8] concerns the target ATP synthase F(1) complex subunit gamma, mitochondrial (Homo sapiens) (UniProt P36542). The assay can be described thus: Binding affinity to ATP5C1 in human NCI-H358 cells at 1 uM by mass spectrometry based pull down assay. In kind it is cell-based.
Assay [9] addresses Alpha-2-HS-glycoprotein (Homo sapiens) (UniProt P02765). The assay can be described thus: Binding affinity to AHSG in human NCI-H23 cells at 1 uM by mass spectrometry based pull down assay. In kind it is cell-based. A digest of the protocol:
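NCI-H23 or NCI-H358 cells were grown and lysed. Lysates were incubated overnight at 4 °C with 1 μM biotinylated covalent probe or DMSO, then pulled down on streptavidin beads. Proteins were run on polyacrylamide gels and stained with Coomassie. Bands were excised, digested and identified by mass spectrometry.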

Assay [10] deals with T2, 80S Ribosome (Homo sapiens) (UniProt P08865+P42677+P62753+P15880+P23396+P61247+P62701+P22090+P46782+P62081+P62241+P46781+P46783+P62280+P25398+P62277+P62263+P62841+P62244+P62249+P08708+P62269+P39019+P60866+P63220+P62266+P62847+P62851+P62854+P62979+P62857+P62273+P62861+P39023+P36578+P46777+Q02878+P18124+P62424+P62917+P32969+P27635+P62906+P62913+P30050+P26373+P40429+P50914+P61313+P18621+Q07020+Q02543+P84098+P46778+P35268+P62829+P62750+P83731+P61254+P61353+P46776+P46779+P47914+P62888+P62899+P62910+P49207+P42766+P18077+Q9Y3U8+P83881+P61927+P61513+P63173+P62891+P62945+P05388+P05386). The assay can be described thus: Binding affinity to RPS10 in human NCI-H23 cells at 1 uM by mass spectrometry based pull down assay. The class given is cell-based.

Assay [11] has as its target Multifunctional protein CAD (Homo sapiens) (UniProt P27708). The assay can be described thus: Binding affinity to CAD in human NCI-H23 cells at 1 uM by mass spectrometry based pull down assay. The class given is cell-based.
Assay [12] concerns the target Cytosolic iron-sulfur assembly component 2A (Homo sapiens) (UniProt Q9H5X1). The assay can be described thus: Binding affinity to FAM96A in human NCI-H23 cells at 1 uM by mass spectrometry based pull down assay. In kind it is cell-based.
For assay [13], the target named is Glyoxalase domain-containing protein 4 (Homo sapiens) (UniProt Q9HC38). The assay can be described thus: Binding affinity to GLOD4 in human NCI-H358 cells at 1 uM by mass spectrometry based pull down assay. In kind it is cell-based.
Chain of Glyoxalase domain-containing protein 4 (Homo sapiens) (Q9HC38 whole entry, the tested form may be a part): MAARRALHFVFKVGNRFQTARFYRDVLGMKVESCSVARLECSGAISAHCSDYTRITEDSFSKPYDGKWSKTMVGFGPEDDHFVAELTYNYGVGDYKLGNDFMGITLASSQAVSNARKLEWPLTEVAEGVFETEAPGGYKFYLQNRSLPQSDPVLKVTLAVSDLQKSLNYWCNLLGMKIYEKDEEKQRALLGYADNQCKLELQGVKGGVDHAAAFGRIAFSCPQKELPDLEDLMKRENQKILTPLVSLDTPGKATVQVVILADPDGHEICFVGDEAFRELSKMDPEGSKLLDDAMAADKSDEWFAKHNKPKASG
For assay [14], the target named is T1, Serine/threonine-protein kinase D2 (Homo sapiens). The assay can be described thus: Binding affinity to PRKD2 in human NCI-H23 cells at 1 uM by mass spectrometry based pull down assay. The class given is cell-based.
Assay [15] has as its target T2, 80S Ribosome (Homo sapiens). The assay can be described thus: Binding affinity to RPL23A in human NCI-H358 cells at 1 uM by mass spectrometry based pull down assay. In kind it is cell-based.
Assay [16] deals with Small ribosomal subunit protein mS29 (Homo sapiens) (UniProt P51398). The assay can be described thus: Binding affinity to DAP3 in human NCI-H23 cells at 1 uM by mass spectrometry based pull down assay. The class given is cell-based.
Assay [17] deals with TGF-beta-activated kinase 1 and MAP3K7-binding protein 1 (Homo sapiens) (UniProt Q15750). The assay can be described thus: Binding affinity to TAB1 in human NCI-H358 cells at 1 uM by mass spectrometry based pull down assay. In kind it is cell-based.
Assay [18] has as its target Cyclin-G-associated kinase (Homo sapiens) (UniProt O14976). The assay can be described thus: Binding affinity to GAK in human NCI-H23 cells at 1 uM by mass spectrometry based pull down assay. In kind it is cell-based.

Activity calls are given as the source filed them. The rule behind the calls is not given here.

Chain of Heterogeneous nuclear ribonucleoprotein U (Homo sapiens) (Q00839 whole entry): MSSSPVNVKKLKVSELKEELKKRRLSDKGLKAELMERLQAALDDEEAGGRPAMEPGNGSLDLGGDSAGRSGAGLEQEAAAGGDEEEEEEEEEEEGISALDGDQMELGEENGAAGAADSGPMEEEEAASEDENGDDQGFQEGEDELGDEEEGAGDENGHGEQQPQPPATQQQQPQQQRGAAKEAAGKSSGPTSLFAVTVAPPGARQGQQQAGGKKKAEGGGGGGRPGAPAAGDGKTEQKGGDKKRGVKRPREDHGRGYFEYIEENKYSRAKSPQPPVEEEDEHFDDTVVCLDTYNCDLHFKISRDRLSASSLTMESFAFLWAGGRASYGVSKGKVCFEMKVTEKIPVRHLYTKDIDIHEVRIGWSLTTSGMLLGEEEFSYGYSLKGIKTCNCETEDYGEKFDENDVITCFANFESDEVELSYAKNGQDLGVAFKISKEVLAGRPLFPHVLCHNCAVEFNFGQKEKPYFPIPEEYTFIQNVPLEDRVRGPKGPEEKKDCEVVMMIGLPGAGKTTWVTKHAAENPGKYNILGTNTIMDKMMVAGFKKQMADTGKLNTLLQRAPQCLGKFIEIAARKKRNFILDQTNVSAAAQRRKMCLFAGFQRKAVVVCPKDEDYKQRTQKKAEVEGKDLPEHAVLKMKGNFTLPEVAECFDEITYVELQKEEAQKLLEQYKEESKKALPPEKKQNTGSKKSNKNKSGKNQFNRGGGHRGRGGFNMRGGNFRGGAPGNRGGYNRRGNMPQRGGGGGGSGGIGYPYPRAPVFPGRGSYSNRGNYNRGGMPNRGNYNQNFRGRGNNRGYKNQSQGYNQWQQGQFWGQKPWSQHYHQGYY
Chain of Tight junction protein 1 (Homo sapiens) (Q07157 whole entry): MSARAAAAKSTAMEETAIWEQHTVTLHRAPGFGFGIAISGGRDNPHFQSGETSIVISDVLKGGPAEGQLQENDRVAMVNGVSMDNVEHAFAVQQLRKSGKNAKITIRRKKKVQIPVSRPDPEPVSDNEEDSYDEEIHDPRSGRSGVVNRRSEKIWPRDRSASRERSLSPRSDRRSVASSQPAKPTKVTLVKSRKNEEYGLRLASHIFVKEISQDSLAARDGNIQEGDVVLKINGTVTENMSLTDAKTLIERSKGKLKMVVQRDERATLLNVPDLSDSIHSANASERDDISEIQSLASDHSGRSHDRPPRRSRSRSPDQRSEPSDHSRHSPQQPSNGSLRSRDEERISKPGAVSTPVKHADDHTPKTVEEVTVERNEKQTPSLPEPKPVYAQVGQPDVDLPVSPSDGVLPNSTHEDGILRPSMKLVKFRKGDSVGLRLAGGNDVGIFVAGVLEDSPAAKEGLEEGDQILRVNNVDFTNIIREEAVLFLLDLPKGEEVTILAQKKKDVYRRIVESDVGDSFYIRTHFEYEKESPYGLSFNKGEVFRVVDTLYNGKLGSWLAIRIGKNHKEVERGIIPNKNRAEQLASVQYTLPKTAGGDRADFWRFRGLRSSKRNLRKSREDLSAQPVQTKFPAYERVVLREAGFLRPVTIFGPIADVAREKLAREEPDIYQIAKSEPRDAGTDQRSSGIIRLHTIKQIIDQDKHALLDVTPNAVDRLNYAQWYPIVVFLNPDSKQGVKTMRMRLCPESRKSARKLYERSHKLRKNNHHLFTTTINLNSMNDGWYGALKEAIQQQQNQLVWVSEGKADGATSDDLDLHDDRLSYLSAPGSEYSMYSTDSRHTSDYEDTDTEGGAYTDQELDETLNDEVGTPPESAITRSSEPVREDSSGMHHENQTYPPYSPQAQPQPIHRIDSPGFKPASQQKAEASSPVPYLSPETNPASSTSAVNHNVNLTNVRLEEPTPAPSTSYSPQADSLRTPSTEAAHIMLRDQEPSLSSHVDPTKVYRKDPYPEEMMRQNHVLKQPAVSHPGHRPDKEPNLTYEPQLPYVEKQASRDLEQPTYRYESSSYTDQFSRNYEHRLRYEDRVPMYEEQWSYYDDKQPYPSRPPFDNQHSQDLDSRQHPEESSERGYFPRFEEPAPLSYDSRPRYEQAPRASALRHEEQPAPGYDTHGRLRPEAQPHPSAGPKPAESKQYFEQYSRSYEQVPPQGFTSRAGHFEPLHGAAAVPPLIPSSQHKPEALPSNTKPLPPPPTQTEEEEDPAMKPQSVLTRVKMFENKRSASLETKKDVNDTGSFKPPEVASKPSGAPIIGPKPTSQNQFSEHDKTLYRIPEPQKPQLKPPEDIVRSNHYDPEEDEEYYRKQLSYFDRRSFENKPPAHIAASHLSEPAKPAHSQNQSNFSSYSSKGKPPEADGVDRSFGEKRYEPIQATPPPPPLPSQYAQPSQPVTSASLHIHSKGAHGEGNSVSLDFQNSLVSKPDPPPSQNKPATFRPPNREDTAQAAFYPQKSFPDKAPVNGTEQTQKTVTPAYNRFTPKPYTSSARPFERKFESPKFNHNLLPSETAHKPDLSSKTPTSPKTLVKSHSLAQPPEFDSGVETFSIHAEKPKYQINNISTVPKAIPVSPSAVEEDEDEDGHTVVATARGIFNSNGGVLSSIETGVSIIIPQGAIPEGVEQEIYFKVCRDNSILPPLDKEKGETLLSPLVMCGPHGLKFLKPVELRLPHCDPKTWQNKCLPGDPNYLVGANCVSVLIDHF
Chain of Alpha-2-HS-glycoprotein (Homo sapiens) (P02765 whole entry): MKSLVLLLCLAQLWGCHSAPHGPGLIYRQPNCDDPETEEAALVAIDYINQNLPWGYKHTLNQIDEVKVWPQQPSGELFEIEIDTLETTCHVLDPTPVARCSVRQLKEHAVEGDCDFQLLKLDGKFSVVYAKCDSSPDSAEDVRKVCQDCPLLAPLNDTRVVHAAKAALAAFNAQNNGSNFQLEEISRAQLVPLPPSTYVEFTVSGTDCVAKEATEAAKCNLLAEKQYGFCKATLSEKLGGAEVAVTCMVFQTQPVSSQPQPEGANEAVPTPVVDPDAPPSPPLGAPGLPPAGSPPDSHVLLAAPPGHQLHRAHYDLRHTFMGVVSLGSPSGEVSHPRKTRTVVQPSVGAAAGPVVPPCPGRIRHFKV
Chain of Cytosolic iron-sulfur assembly component 2A (Homo sapiens) (Q9H5X1 whole entry, the tested form may be a part): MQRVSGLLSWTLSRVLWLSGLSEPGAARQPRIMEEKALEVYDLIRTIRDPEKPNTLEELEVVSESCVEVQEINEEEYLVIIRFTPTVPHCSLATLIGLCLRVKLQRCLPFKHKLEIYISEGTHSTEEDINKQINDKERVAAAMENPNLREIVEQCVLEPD
Chain of Protein kinase C iota (Homo sapiens) (P41743 whole entry, looked up): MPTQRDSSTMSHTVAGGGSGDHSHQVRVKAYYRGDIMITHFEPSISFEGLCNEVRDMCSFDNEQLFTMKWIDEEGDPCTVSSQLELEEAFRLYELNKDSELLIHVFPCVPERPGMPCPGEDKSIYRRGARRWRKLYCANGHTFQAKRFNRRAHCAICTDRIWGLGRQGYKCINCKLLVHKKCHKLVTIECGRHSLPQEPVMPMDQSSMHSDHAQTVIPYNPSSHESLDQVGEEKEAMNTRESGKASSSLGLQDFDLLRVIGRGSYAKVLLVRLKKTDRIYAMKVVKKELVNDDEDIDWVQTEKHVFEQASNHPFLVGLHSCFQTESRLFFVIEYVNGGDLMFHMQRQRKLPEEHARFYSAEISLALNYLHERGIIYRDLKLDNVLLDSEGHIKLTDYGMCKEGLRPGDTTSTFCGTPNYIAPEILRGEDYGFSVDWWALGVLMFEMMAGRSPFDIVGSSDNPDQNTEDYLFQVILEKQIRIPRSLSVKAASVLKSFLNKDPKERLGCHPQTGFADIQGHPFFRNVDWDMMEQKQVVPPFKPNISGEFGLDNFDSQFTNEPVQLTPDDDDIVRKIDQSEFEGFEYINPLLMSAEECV

For the compound `C=CC(=O)Nc1ccccc1Nc1nc(Nc2ccc(N3CCN(C)CC3)cc2)ncc1Cl`, in assay [1], the inhibition is -5.7%.

Consider `COc1cc(O)c2c(c1)/C=C/C[C@H](O)[C@H](O)C(=O)/C=C\C[C@H](C)OC2=O`, for which the Activity in [2] came to 72%.

On to `C=CC(=O)Nc1ccccc1Nc1nc(Nc2ccc(N3CCN(CCOCCOCCOCCNC(=O)CCCC[C@@H]4SC[C@@H]5NC(=O)N[C@@H]54)CC3)cc2)ncc1Cl`, for which the result in [3], in assay [4], in [5], in [6], in assay [7] and in assay [8] was Active. Moreover, the result in assay [9], in assay [10], in assay [11], in [12], in assay [13] and in [14] was Active. Also, the outcome in assay [15], in assay [16], in assay [17] and in assay [18] was Active.

Source of the values: ChEMBL document CHEMBL4118021, “Studies of TAK1-centered polypharmacology with novel covalent TAK1 inhibitors” (Bioorg Med Chem, 2017).
